Measurements as given in PubChem BioAssay AID624302 (The Scripps Research Institute Molecular Screening Center, 2012).
Calls of active or inactive are those of the source.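 The calls were made as follows: active = relative luminescence ratio of 1.25 or more at any tested dose; inactive = ratio below 1.25 at every dose.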

target: Nuclear receptor subfamily 0 group B member 1 (Homo sapiens) (UniProt P51843); assay: relief of Gal4-DAX1 luciferase repression – cell-based, luminescence, HEK293, powder samples, assay provider, dose response (AID 624302); conditions: luciferase reporter luminescence, at 100 µM, hits give high values
How it was run: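 test system = HEK293 with GAL4-DAX1 fusion and Gal4-tk-luc reporter | signal = luciferase reporter luminescence | compound dosing = 100 µM, plus three 1:2 steps starting 50 µM | controls = DMSO vehicle wells as reference | read-out basis = luminescence ratio versus DMSO wells, higher with DAX1 derepression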

Sequence of Nuclear receptor subfamily 0 group B member 1 (Homo sapiens) (P51843 207-470 limits assumed): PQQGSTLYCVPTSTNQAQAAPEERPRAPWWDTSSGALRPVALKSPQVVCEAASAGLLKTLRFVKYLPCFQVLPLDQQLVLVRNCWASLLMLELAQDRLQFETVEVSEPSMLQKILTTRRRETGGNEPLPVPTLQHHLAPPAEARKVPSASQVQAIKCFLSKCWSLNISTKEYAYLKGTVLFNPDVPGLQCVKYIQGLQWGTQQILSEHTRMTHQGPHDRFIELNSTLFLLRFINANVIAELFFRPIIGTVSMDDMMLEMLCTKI

| SMILES | relative luminescence ratio |
| --- | --- |
| COc1ccc(OC)c(C(C)NC(=O)c2cccc3ccccc23)c1 (centres undefined) | 0.01 (inactive) |
| COc1ccc(OC)c(C(C)NC(=O)c2ccc(C(C)(C)C)cc2)c1 (centres undefined) | 0.1 (inactive) |
| COc1ccc(OC)c(C(C)NC(=O)c2ccc(C)cc2)c1 (centres undefined) | 0.38 (inactive) |
| O=C(Nc1ccc2c(c1)OCO2)c1ccc(C2SCC(=O)N2Cc2ccccc2)cc1 (centres undefined) | 0.01 (inactive) |
| COc1ccc(OC)c(C(C)NC(=O)c2cccc(F)c2)c1 (centres undefined) | 0.63 (inactive) |
| O=C(Nc1ccc2c(c1)OCO2)c1ccc(C2SCC(=O)N2Cc2ccco2)cc1 (centres undefined) | 0.01 (inactive) |
| COc1cccc(C(=O)NC(C)c2cc(OC)ccc2OC)c1 (centres undefined) | 0.3 (inactive) |
| COc1ccc(OC)c(C(C)NC(=O)c2ccccc2F)c1 (centres undefined) | 0.39 (inactive) |
| COc1ccc(OC)c(C(C)NC(=O)c2ccc3c(c2)OCCO3)c1 (centres undefined) | 0.31 (inactive) |
| COc1ccc(OC)c(C(C)NC(=O)c2ccccc2)c1 (centres undefined) | 0.46 (inactive) |
| COc1ccc(OC)c(C(C)NC(=O)c2ccccc2C)c1 (centres undefined) | 0.42 (inactive) |
| COc1ccc(OC)c(C(C)NC(=O)c2ccc(F)cc2)c1 (centres undefined) | 0.33 (inactive) |
| COc1ccc(OC)c(C(C)NC(=O)c2c(F)cccc2Cl)c1 (centres undefined) | 0.51 (inactive) |
| Cn1c(=O)n(C)c2cc(C(=O)Nc3ccc4c(c3)OCCO4)ccc21 | 2.25 |
| CSc1ccccc1C(=O)Nc1ccc2c(c1)OCCO2 | 0.51 (inactive) |
| COc1ccc(OC)c(C(C)NC(=O)c2ccc(Cl)cc2)c1 (centres undefined) | 0.3 (inactive) |
| COc1ccc(OC)c(C(C)NC(=O)c2ccccc2Cl)c1 (centres undefined) | 0.39 (inactive) |
| COc1ccc(OC)c(C(C)NC(=O)c2cccc(C)c2)c1 (centres undefined) | 0.23 (inactive) |

Further lines, results first:

| relative luminescence ratio | SMILES |
| --- | --- |
| 0.05 (inactive) | CN(C)c1cccc(C(=O)Nc2ccc3c(c2)OCCO3)c1 |
| 1.77 | Cn1c(=O)n(C)c2cc(C(=O)Nc3ccc4c(c3)OCO4)ccc21 |
| 0.41 (inactive) | CSc1ccccc1C(=O)Nc1ccc2c(c1)OCO2 |
| 0.21 (inactive) | Cc1occc1C(=O)Nc1ccc2c(c1)OCO2 |
| 0.02 (inactive) | COc1cccc(C(=O)Nc2ccc3c(c2)OCCO3)c1 |
| 0.02 (inactive) | O=C(Nc1ccc2c(c1)OCO2)c1ccc2ccccc2c1 |
| 0.16 (inactive) | COc1cccc(C(=O)Nc2ccc3c(c2)OCO3)c1 |
| 0.62 (inactive) | O=C(Cc1cccs1)Nc1ccc2c(c1)OCO2 |
| 0.26 (inactive) | Cc1cc(C(=O)Nc2ccc3c(c2)OCO3)cs1 |
| 0.38 (inactive) | O=C(Nc1ccc2c(c1)OCO2)c1cccs1 |
| 0.02 (inactive) | O=C(Nc1ccc2c(c1)OCCO2)c1ccc2ccccc2c1 |
